Biological target: T1, Angiotensin-converting enzyme (Oryctolagus cuniculus, UniProt P12822)
T1 sequence (P12822 whole entry): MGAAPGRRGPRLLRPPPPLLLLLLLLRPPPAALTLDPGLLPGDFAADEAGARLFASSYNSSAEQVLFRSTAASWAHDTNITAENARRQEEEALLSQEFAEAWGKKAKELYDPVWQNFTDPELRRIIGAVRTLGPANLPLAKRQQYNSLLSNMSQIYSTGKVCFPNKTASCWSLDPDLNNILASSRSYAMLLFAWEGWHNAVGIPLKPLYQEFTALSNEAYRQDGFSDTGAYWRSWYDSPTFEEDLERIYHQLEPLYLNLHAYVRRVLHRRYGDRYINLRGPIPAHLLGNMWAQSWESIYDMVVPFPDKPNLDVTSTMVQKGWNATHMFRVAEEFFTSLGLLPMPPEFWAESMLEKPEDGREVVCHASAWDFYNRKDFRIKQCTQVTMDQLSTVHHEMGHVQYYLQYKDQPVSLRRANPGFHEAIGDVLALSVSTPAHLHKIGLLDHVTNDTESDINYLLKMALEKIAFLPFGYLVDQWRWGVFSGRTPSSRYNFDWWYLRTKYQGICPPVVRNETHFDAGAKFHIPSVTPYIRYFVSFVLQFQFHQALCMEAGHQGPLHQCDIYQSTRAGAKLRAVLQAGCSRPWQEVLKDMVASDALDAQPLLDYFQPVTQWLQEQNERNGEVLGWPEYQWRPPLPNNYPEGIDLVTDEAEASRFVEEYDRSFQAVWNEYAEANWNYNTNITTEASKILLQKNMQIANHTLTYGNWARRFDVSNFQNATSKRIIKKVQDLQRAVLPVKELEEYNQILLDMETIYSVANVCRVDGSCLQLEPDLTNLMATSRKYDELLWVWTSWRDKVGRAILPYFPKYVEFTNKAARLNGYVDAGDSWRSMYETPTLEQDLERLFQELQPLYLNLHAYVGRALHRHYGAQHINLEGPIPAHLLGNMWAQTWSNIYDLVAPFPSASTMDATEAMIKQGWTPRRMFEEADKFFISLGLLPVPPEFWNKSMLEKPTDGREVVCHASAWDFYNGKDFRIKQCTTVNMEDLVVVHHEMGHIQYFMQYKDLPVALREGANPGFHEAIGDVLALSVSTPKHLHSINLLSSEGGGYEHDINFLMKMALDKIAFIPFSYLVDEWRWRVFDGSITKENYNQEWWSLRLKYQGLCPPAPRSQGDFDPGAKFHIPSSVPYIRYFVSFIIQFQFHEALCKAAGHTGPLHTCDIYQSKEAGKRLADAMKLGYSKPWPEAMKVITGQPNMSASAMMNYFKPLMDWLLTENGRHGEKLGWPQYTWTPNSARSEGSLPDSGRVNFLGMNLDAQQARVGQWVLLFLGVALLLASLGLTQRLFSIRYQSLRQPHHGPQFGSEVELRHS
Assay: In vitro inhibitory activity against Angiotensin I converting enzyme from rabbit lung
Conditions: not given
In short: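 Enzyme source was rabbit lung ACE. The inhibition procedure followed an earlier published method.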

Row | IC50 [nM] | Compound
1 | 740000 | O=C(NCCS(=O)(=O)[O-])[C@H](CS)Cc1ccccc1.[Na+]
2 | 430000 | O=C(NCCS(=O)(=O)[O-])[C@@H](CS)Cc1ccccc1.[Na+]
3 | 12000 | O=C(NCS(=O)(=O)O)C(CS)Cc1ccccc1 (stereo unspecified)
4 | 720000 | O=C(NCCS(=O)(=O)[O-])C(CS)Cc1ccccc1.[Na+] (stereo unspecified)
5 | 210000 | O=C(Nc1ccc(S(=O)(=O)O)cc1)C(CS)Cc1ccccc1 (stereo unspecified)
6 | 290000 | O=C(Nc1cccc(S(=O)(=O)O)c1)C(CS)Cc1ccccc1 (stereo unspecified)

Biological target: T1, Angiotensin-converting enzyme
Assay: In vitro inhibitory activity against angiotensin I converting enzyme (ACE) from rabbit lung
Conditions: not given

Row | IC50 [nM] | Compound
7 | 37000 | O=C(Nc1ccc(S(=O)(=O)O)c2ccccc12)C(CS)Cc1ccccc1 (stereo unspecified)

Biological target: T2, Neprilysin (Rattus norvegicus, UniProt P07861)
T2 sequence (P07861 whole entry): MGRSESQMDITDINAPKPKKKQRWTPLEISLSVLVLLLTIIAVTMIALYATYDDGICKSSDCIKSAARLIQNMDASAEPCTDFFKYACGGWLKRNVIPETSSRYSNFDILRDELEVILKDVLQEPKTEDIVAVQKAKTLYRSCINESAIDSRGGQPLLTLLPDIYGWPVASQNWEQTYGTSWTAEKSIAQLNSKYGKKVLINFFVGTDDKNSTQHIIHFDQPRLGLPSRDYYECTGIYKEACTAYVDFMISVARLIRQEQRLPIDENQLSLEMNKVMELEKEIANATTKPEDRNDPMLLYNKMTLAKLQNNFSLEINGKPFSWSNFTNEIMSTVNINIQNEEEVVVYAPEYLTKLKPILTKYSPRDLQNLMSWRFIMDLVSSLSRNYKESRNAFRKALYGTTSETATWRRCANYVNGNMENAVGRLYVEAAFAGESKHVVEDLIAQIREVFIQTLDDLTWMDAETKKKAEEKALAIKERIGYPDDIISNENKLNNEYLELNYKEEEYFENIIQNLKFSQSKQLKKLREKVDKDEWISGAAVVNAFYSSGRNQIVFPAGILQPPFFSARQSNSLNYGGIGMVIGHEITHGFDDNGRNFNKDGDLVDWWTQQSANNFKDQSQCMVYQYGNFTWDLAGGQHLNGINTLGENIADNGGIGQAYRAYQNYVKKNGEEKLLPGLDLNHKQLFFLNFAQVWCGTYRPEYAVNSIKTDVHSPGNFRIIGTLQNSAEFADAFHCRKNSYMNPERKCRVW
Assay: In vitro inhibitory activity against enkephalinase enzyme from rat.
Conditions: not given
In short: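 Rat striatal membranes (male Std:Wistar) were solubilized with 1% Triton X-100 in 50 mM Tris-HCl pH 7.7 and fractionated on DEAE-cellulose; the enkephalin dipeptidylcarboxypeptidase fraction served as enzyme. […] Reaction was stopped with 0.2 N HCl, products separated on Porapak Q, and [3H]Tyr-Gly-Gly measured. IC50 by log-probit from 3–4 concentrations, run 2–3 times.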

Row | Compound | IC50 [nM]
8 | O=C(C(CS)Cc1ccccc1)N(CCS(=O)(=O)O)C1CC1 (stereo unspecified) | 4200
9 | O=C(Nc1ccc(S(=O)(=O)O)cc1)C(CS)Cc1ccc(C(F)(F)F)cc1 (stereo unspecified) | 150
10 | CN(C)c1ccc(CC(CS)C(=O)NCCS(=O)(=O)O)cc1 (stereo unspecified) | 37
11 | O=C(Nc1ccc(S(=O)(=O)O)cc1)C(CS)Cc1cccnc1 (stereo unspecified) | 33
12 | O=C(Nc1ccc(S(=O)(=O)O)cc1)C(CS)Cc1ccc(-c2ccccc2)cc1 (stereo unspecified) | 52
13 | O=C(Nc1ccccc1S(=O)(=O)O)C(CS)Cc1ccccc1 (stereo unspecified) | 140
14 | CC(C)CC(NC(=O)C(CS)Cc1ccccc1)S(=O)(=O)O (stereo unspecified) | 250
15 | CN(CCS(=O)(=O)O)C(=O)C(CS)Cc1ccccc1 (stereo unspecified) | 490
16 | CC(NC(=O)C(CS)Cc1ccccc1)S(=O)(=O)O (stereo unspecified) | 31
17 | O=C(Nc1ccc(S(=O)(=O)O)cc1)C(CS)Cc1cccc2ccccc12 (stereo unspecified) | 34
18 | O=C(Nc1ccc(S(=O)(=O)O)cc1)C(CS)CCCc1ccccc1 (stereo unspecified) | 110

More lines, now with the values ahead:

Row | IC50 [nM] | Compound
19 | 14 | CN(C)c1ccc(CC(CS)C(=O)Nc2ccc(S(=O)(=O)O)cc2)cc1 (stereo unspecified)
20 | 12 | O=C(Nc1ccc(S(=O)(=O)O)cc1)C(CS)Cc1noc2ccccc12 (stereo unspecified)
21 | 11 | O=C(NCCS(=O)(=O)O)C(CS)CCCc1ccccc1 (stereo unspecified)
22 | 11 | O=C(NCc1ccc(S(=O)(=O)O)cc1)C(CS)Cc1ccccc1 (stereo unspecified)
23 | 8.4 | O=C(NCCS(=O)(=O)O)C(CS)Cc1cccc2ccccc12 (stereo unspecified)
24 | 5.4 | O=C(NCCCS(=O)(=O)O)C(CS)Cc1ccccc1 (stereo unspecified)
25 | 5 | O=C(Nc1ccc(S(=O)(=O)O)cc1)C(CS)Cc1ccc(F)cc1 (stereo unspecified)
26 | 4.4 | O=C(NCCS(=O)(=O)[O-])[C@H](CS)Cc1ccccc1.[Na+]
27 | 4.4 | COc1ccc(CC(CS)C(=O)NCCS(=O)(=O)O)cc1 (stereo unspecified)
28 | 3.5 | O=C(NCCS(=O)(=O)O)C(CS)Cc1ccc(F)cc1 (stereo unspecified)
29 | 3.2 | COc1ccc(CC(CS)C(=O)Nc2ccc(S(=O)(=O)O)cc2)cc1 (stereo unspecified)
30 | 3.1 | Cc1ccc(CC(CS)C(=O)NCCS(=O)(=O)O)cc1 (stereo unspecified)
31 | 2.5 | Cc1ccc(CC(CS)C(=O)Nc2cccc(S(=O)(=O)O)c2)cc1 (stereo unspecified)
32 | 2.4 | CC(C)CC(CS)C(=O)Nc1cccc(S(=O)(=O)O)c1 (stereo unspecified)
33 | 2.2 | O=C(NCS(=O)(=O)O)C(CS)Cc1ccccc1 (stereo unspecified)
34 | 1.7 | O=C(Nc1ccc(S(=O)(=O)O)cc1)C(CS)Cc1ccccc1 (stereo unspecified)
35 | 1.5 | O=C(NCCS(=O)(=O)[O-])C(CS)Cc1ccccc1.[Na+] (stereo unspecified)
36 | 1.1 | Cc1ccc(CC(CS)C(=O)Nc2ccc(S(=O)(=O)O)cc2)cc1 (stereo unspecified)
37 | 0.9 | CC(C)CC(CS)C(=O)Nc1ccc(S(=O)(=O)O)cc1 (stereo unspecified)
38 | 0.82 | O=C(NCCS(=O)(=O)[O-])[C@@H](CS)Cc1ccccc1.[Na+]
39 | 0.27 | O=C(Nc1cccc(S(=O)(=O)O)c1)C(CS)Cc1ccccc1 (stereo unspecified)

Biological target: T2, Neprilysin
Assay: The compound was tested in vitro for its inhibitory activity against Enkephalinase enzyme
Conditions: not given
In short: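 Rat striatal membranes (male Std:Wistar) were solubilized with 1% Triton X-100 in 50 mM Tris-HCl pH 7.7 and fractionated on DEAE-cellulose; the enkephalin dipeptidylcarboxypeptidase fraction served as enzyme. IC50 by log-probit from 3–4 concentrations, run 2–3 times.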

Row | IC50 [nM] | Compound
40 | 5.2 | CC(C)CC(CS)C(=O)NCCS(=O)(=O)O (stereo unspecified)
41 | 17 | O=C(NCCS(=O)(=O)O)C(CS)Cc1ccc([N+](=O)[O-])cc1 (stereo unspecified)
42 | 14 | O=C(Nc1ccc(S(=O)(=O)O)cc1)C(CS)Cc1ccc([N+](=O)[O-])cc1 (stereo unspecified)
43 | 7.4 | O=C(Nc1ccc(S(=O)(=O)O)c2ccccc12)C(CS)Cc1ccccc1 (stereo unspecified)

System: Mus musculus
Assay: The compound was tested for administrating the compound intracisternally
Assay type: functional
Conditions: not given
In short: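 Female ddY mice (18–22 g) received 10 µL aqueous solution intracisternally 1 min before ip phenylbenzoquinone (0.03% in 5% aqueous EtOH, 10 mL/kg). Writhes were counted for 15 min starting 5 min after phenylbenzoquinone. Mice with behavioural change after injection were excluded. More than 50% reduction versus vehicle control counted as effective; ED50 given with 95% confidence limits.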

Row | Compound | ED50 [µg mouse-1]
44 | O=C(NCCS(=O)(=O)[O-])[C@H](CS)Cc1ccccc1.[Na+] | 17.7
45 | O=C(NCCS(=O)(=O)[O-])[C@@H](CS)Cc1ccccc1.[Na+] | 11.8
46 | O=C(NCCS(=O)(=O)[O-])C(CS)Cc1ccccc1.[Na+] (stereo unspecified) | 20
47 | O=C(O)CNC(=O)C(CS)Cc1ccccc1 (stereo unspecified) [THIORPHAN] | 17

System: Mus musculus
Assay: The compound was tested for administrating the compound intravenously
Assay type: functional
Conditions: iv
In short: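 Female ddY mice (18–22 g) were dosed iv 5 min before ip phenylbenzoquinone (0.03% in 5% aqueous EtOH, 10 mL/kg). Writhes were counted for 15 min starting 5 min after phenylbenzoquinone. More than 50% reduction versus vehicle control counted as effective; ED50 given with 95% confidence limits.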

Row | Compound | ED50 [mg/kg]
48 | O=C(NCCS(=O)(=O)[O-])[C@H](CS)Cc1ccccc1.[Na+] | 43.3
49 | O=C(NCCS(=O)(=O)[O-])[C@@H](CS)Cc1ccccc1.[Na+] | 8.5
50 | O=C(NCCS(=O)(=O)[O-])C(CS)Cc1ccccc1.[Na+] (stereo unspecified) | 18
51 | O=C(O)CNC(=O)C(CS)Cc1ccccc1 (stereo unspecified) [THIORPHAN] | 72

Source: ChEMBL document CHEMBL1126159, “A novel class of enkephalinase inhibitors containing a C-terminal sulfo group” (J Med Chem, 1992)
